36 sequences from the EternaBench riboswitch data can be followed below.

In this series the test system is MS2 coat protein. The series can be described thus: apparent Kd, MS2 coat protein; higher = weaker binding; RNA-MaP array. The procedure, abridged: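 Designs measured on fewer than 10 clusters were excluded from the data. The rest were RNAs transcribed from sequenced DNA templates on an Illumina sequencing chip and incubated at room temperature, with or without input ligand, with fluorescently labeled MS2 coat protein at 1.5 nM to 3 μM for 0.8–1.5 h at the lowest to 10–20 min at the highest concentrations. Apparent Kd is the median of the per-cluster binding-curve fits.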

The mark [1] stands for this setting: designed as: ON switch for flavin mononucleotide, no ligand.
Setting [2] is: ligand present: flavin mononucleotide, designed as: ON switch for flavin mononucleotide.
Where [3] appears, read: designed as: OFF switch for flavin mononucleotide, no ligand.
[4] abbreviates: ligand present: flavin mononucleotide, designed as: OFF switch for flavin mononucleotide.
The mark [5] stands for this setting: designed as: ON switch for tryptophan, no ligand.
Setting [6] is: ligand present: tryptophan, designed as: ON switch for tryptophan.

What is called apparent Kd is the concentration giving half-maximal binding under the conditions of the assay.

Take “UUCUACUAGUGACACUACUAGACAUGAGGAUCACCCAUGUCAGAGGAUAUGGAAAGACAUUAUUACCAGAAGGCUGCCAAGGUA”: the “apparent Kd” value under setting [1] came to 15.6 nM and the “apparent Kd” value under setting [2] was found to be 15 nM.

For “GUAACACUGUCAUCGCCGACAUGAGGAUCACCCAUGUGUAAGAGAAGGACCGAGACCGGGAAAUGGUAGGAUAUCUGUGGGUAG”, the “apparent Kd” value under setting [3] turned out to be 45.1 nM and the “apparent Kd” value under setting [4] stood at 84.5 nM.

Regarding “GAAUAGGAUCAGAAGGAGCUCCAACGGUGACAUGAGGAUCACCCAUGUACUAAACUACAGAAAAGCUAGGAUAUGAAUAAUAGG”, the “apparent Kd” value runs as follows: under setting [1], 27.7 nM; under setting [2], 25.4 nM.

In the case of “UAAAGAGAAGGAUAUACAGGAAGAAAAGCCUCACAAUCGUAACAUGAGGAUCACCCAUGUAGAAGGACUAACAA”, the “apparent Kd” value came to 38.7 nM under setting [3] and 29.5 nM under setting [4].

Consider “AGGAAGACGAUGGAUACCAGACAACCAGGGAACAUGAGGAUCACCCAUGUGAUUGAAAGGGUCCCUUGGCAGCCAGAAGCCGUUG”, for which the “apparent Kd” value came out at 88.3 nM (designed as: ON switch for theophylline, no ligand) and 119 nM (ligand present: theophylline, designed as: ON switch for theophylline).

With “UGUACAACAUGAGGAUCACCCAUGUGGCACCUCUGUCGAUUCGAGGAUAUCAGGUAAAGUGGCUGUGAGAAGGCGAAAGUUCCG”, the “apparent Kd” value stood at 65 nM under setting [3] and 50.3 nM under setting [4].

For “UCUAACAUGAGGAUCACCCAUGUGGGUUAUCGAGGACCGGUACGGCCGCCACUCGACCAGUAUAACUGGCUAGAACGUAUUUGAU”, the “apparent Kd” value is 34 nM under setting [5] and 26.6 nM under setting [6].

With “AAGGGCGCAGUAGGAUAUCAAUGUUUGACGGCGUGAGAAGGACUGCCCUAUUUUCAGACAUGAGGAUCACCCAUGUGCGUAAGA”, the “apparent Kd” value by setting is: under setting [1], 9.4 nM; under setting [2], 6.41 nM.

In the case of “GGCAAGUGAUAGAAGGGAUACAUGAGGAUCACCCAUGUAAGGGCGAAGCCUACCCUCCUUAAAGAUCAGGAUAUAUUGCAGACG”, the “apparent Kd” value by setting is: under setting [3], 20.3 nM; under setting [4], 19.6 nM.

Consider “UUAGAGAGAGGAUAUACAGAGUAUCAACUCGGCGGACAAGAACAUGAGGAUCACCCAUGUAGAAGGCUCUCAGA”, for which the “apparent Kd” value reads like this: under setting [3], 18.6 nM; under setting [4], 67.1 nM.

Regarding “CCUGAGGUUAUAGGAUAUAGGCUAGAGAGGUACGAUUCUUUAUGAACAUGAGGAUCACCCAUGUCCUAGAAGGAUACUUAGUAG”, the “apparent Kd” value runs as follows: under setting [1], 58.1 nM; under setting [2], 112 nM.

Take “GUUCCCAUAUCAGGAUAUAUUUCACAUGAGGAUCACCCAUGUUACCCGUGAAGUCGACUCUAUGUAUAGAAGGGAUGAUGGGCC”: the “apparent Kd” value under setting [3] worked out at 55.4 nM and the “apparent Kd” value under setting [4] came to 43.7 nM.

Regarding “AUACGUGCAGGAUAUUAUUCGAGCCACAUGAGGAUCACCCAUGUUAAUUCUUCAUGUAUCUAAGAAGGGCAGUGAA”, the “apparent Kd” value by setting is: under setting [3], 9.07 nM; under setting [4], 9.67 nM.

For the sequence “GUGCGAAUGCAAGGAUAUGUCACAUAAACUGGAACAGAAGGUGCUGCUGAACAUGAGGAUCACCCAUGUACUUGACCGGCAACU”, the “apparent Kd” value by setting is: under setting [1], 7.6 nM; under setting [2], 6.81 nM.

On to “GCGGGAGCACAGAAGGCGGAACUAAAGCAAUUACCAAUAGUUAACAUGAGGAUCACCCAUGUGCCCGAGGAUAUGUCGAAAGUG”, for which the “apparent Kd” value under setting [1] turned out to be 53.2 nM and the “apparent Kd” value under setting [2] was 10.6 nM.

For “GCAUACGGAUAGAAGGAACUCUACGAUACGACAUGAGGAUCACCCAUGUAAUAUCAGUUAAACGGUUAGGAUAUAUGGGUAGUC”, the “apparent Kd” value reads like this: under setting [1], 81.6 nM; under setting [2], 41.9 nM.

“UCUCUCGAUGUGCAUUGACAUGAGGAUCACCCAUGUACUGCCUAGGAUAUAACUGGCCCGAUCAGUUAGAAGGAGGGAGAAUAG”: the “apparent Kd” value runs as follows: under setting [3], 6.67 nM; under setting [4], 6.51 nM.

As to “AAAGAUAACAAAGGAUAUGGAAGAAAUUAUAGGCCAGAAGGAUGGAAAUUGACAAUCGUGACAUGAGGAUCACCCAUGUAAGAA”, the “apparent Kd” value is, setting by setting: under setting [1], 15.9 nM; under setting [2], 13.2 nM.

Turning to “GGCUGCGAUGGCGGAAAUUAUUUACAUAGGCGAGGACCGGUACGGCCGCCACUCGAACGUACAUGAGGAUCACCCAUGUGAUAAU”, the “apparent Kd” value turned out to be 71.8 nM under setting [5] and 26.5 nM under setting [6].

“UACAAACCGUUAGAUGGGACAUGAGGAUCACCCAUGUAUAACAGAAGGUCAAAUUGAAACAUUCAGAAGGAUAUGUCAUACAAA”: the “apparent Kd” value was determined as 85.3 nM under setting [3] and 59.5 nM under setting [4].

As for “CCUAACUGAGGAUAUGACAACUGGCACAUGAGGAUCACCCAUGUAGACUCAUUCGAGUUAUCAGAAGGCAGAAUAU”, the “apparent Kd” value came to 10.7 nM under setting [3] and 18.8 nM under setting [4].

As to “UCGGUUCGUGUAGGAUAUACUCGCAAACAGGCAAAAUGCCUACAUGAGGAUCACCCAUGUUAGUGGUAGAAGGACACCUCAACA”, the “apparent Kd” value runs as follows: under setting [1], 479 nM; under setting [2], 115 nM.

As for “UCACCAUGUCGAAACAUGAGGAUCACCCAUGUGAAUCAUGACAGAAGGUCUAUAGAAUGACGGAAGAAGGAUAUGUCAAUGCGC”, the “apparent Kd” value worked out at 17.8 nM under setting [3] and 17.4 nM under setting [4].

“CUCACUAAGCUUUAGGAUAUAGACACUGGCACAUGAGGAUCACCCAUGUUCAACAAGGCGGAUAACUAGAAGGAAAGUAACCUUUU”: the “apparent Kd” value was found to be 11.9 nM under setting [1] and 9.64 nM under setting [2].

“CCAUAAGACGAGAAGGGCUGCCAACUAGGUAGAGCAGGAUAUCGUCUUACUCGUCAUGGCAAAACAUGAGGAUCACCCAUGUAU”: the “apparent Kd” value stood at 8.16 nM under setting [3] and 7.82 nM under setting [4].

Turning to “AGUCCCAGGGAGAAGGACAUGAUCACAUGAGGAUCACCCAUGUGAGCCAUUUUAUGUAGGGACGUGUAGGAUAUCCGGACAUGG”, the “apparent Kd” value under setting [3] is 6.27 nM and the “apparent Kd” value under setting [4] is 6.11 nM.

“CGUAUGUGAGGAUAUCCGAAACUAUUUACCAAAUUAUAAGUGGAGAAGGCACAUGAGGAUCACCCAUGUGAUGG”: the “apparent Kd” value under setting [3] turned out to be 11.5 nM and the “apparent Kd” value under setting [4] amounted to 24.6 nM.

For the sequence “UAUACACAUCCACAUGAGGAUCACCCAUGUGUGCCUCGUUCCGAGGAUAUGGGCCACGAUGUUUCCCAGAAGGCGGUCGCUAUA”, the “apparent Kd” value runs as follows: under setting [3], 15 nM; under setting [4], 12.7 nM.

Turning to “UUUAGGUCAGAGAAGGGCCAUUCUACAUACUCGGCAGGAUAUCUAUUACCUGACAUGAGGAUCACCCAUGUGGUGAACCGACCA”, the “apparent Kd” value runs as follows: under setting [1], 199 nM; under setting [2], 311 nM.

As for “CAUAAACCCUAGAAGGGCGCAUUAUGUAGAUUCGCAGGAUAUAGGAACGGGAUCGUGUAUACAACAUGAGGAUCACCCAUGUCA”, the “apparent Kd” value is, setting by setting: under setting [1], 15.4 nM; under setting [2], 14.4 nM.

As for “CCCGUGCUGCGAGGAUAUGUGUAGGAUGUUUCCACAGAAGGCGCUGGAGACAUGAGGAUCACCCAUGUGAACCCACGUACGACA”, the “apparent Kd” value under setting [1] came to 24.9 nM and the “apparent Kd” value under setting [2] stood at 19.9 nM.

“CGCCACACAUGAUAAUCAUAACAUGAGGAUCACCCAUGUCAUAGAAGGUGCAUAUUUUAGAAUCGCAAGGAUAUAUGGACAAUU”: the “apparent Kd” value stood at 16.2 nM under setting [3] and 18.7 nM under setting [4].

With “CUGAGCCUGUGUGUACAUGAGGAUCACCCAUGUUCGAUAGGGUAGGAUAUCGCAGUUUCUUGAGCCGAGAAGGACCCUAAUGGA”, the “apparent Kd” value by setting is: under setting [3], 16.5 nM; under setting [4], 30.1 nM.

Consider “AGAAAACAUGAGGAUCACCCAUGUAAGGAUAUACAAACUCCAGAAAUAAAAGGAUUAAGAAGAAGGUACAUAAA”, for which the “apparent Kd” value came to 10.9 nM under setting [3] and 9.2 nM under setting [4].

In the case of “AUUAACUCAGCAGGAUAUCUCAGCGGACGUUGCAGAGAAGGGCUAUGCCUAUGUAGGCAACUCACAUGAGGAUCACCCAUGUAA”, the “apparent Kd” value is, setting by setting: under setting [1], 38.8 nM; under setting [2], 19.1 nM.

For the sequence “AGCUCGGCAGGAUAUACAUGAGGAUCACCCAUGUUUGCAGGCGCGCCGGUAGACUUUUGUAGAAGGGCCGUAUA”, the “apparent Kd” value under setting [3] was 44.8 nM and the “apparent Kd” value under setting [4] worked out at 113 nM.
